This note sets out measurements from ChEMBL document CHEMBL1132448, “Enantiospecific synthesis of 3-fluoromethyl-, 3-hydroxymethyl-, and 3-chloromethyl-1,2,3,4-tetrahydroisoquinolines as selective inhibitors of phenylethanolamine N-methyltransferase versus the alpha(2)-adrenoceptor” (J Med Chem, 1999).

Assay [1] is described as follows: Ratio of binding affinity of PNMT to alpha-2 receptors.
For assay [2], the target named is T1, Phenylethanolamine N-methyltransferase (Bos taurus, UniProt P10938).
T1 sequence (P10938 whole entry): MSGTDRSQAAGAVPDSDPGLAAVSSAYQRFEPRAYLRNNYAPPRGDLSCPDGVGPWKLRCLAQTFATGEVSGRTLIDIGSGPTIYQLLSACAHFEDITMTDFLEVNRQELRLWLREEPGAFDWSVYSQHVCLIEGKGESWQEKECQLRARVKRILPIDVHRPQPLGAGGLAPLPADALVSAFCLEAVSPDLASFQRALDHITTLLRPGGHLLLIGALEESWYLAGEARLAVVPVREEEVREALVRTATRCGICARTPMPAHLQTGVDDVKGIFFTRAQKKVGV
Description: In vitro inhibition of PNMT (Phenylethanolamine N-Methyltransferase).

Assay [3] concerns the target T2, Adrenergic receptor alpha-2 (Rattus norvegicus, UniProt P22086+P19328+P22909).
T2 sequence (P22086 whole entry): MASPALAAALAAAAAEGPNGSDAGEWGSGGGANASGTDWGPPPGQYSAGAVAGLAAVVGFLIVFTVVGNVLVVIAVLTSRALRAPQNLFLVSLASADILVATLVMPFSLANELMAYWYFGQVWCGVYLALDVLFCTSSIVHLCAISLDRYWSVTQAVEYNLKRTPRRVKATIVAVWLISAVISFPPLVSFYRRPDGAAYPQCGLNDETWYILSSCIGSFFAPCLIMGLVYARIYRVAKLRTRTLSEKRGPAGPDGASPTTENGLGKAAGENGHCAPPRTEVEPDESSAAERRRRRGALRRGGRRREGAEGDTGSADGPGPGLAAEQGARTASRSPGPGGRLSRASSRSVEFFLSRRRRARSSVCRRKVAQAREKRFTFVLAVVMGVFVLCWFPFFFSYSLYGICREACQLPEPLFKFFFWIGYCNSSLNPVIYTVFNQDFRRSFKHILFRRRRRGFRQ
T2 sequence (P19328 whole entry): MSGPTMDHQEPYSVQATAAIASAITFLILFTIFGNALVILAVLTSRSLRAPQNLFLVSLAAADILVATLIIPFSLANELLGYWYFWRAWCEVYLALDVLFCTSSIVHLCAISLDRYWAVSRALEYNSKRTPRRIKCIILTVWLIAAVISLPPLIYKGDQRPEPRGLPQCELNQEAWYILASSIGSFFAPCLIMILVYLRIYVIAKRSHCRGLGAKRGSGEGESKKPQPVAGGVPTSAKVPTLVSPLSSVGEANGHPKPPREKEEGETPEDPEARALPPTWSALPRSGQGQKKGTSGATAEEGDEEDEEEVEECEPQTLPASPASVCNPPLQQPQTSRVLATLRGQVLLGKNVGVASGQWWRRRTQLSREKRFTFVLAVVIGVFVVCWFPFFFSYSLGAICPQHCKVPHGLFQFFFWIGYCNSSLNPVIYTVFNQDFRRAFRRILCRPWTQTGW
T2 sequence (P22909 whole entry): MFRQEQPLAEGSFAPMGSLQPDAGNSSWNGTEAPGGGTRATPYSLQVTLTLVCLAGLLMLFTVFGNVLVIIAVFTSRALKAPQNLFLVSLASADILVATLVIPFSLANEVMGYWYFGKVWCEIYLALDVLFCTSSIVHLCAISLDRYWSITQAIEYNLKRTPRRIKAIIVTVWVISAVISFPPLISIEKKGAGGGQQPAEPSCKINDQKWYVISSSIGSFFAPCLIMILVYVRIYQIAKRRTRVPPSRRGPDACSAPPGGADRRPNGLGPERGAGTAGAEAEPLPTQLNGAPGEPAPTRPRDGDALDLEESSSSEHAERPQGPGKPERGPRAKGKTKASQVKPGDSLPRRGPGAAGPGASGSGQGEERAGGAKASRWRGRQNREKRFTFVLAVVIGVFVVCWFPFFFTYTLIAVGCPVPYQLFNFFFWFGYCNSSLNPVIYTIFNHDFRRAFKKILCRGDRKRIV
Description: In vitro inhibition of [3H]clonidine binding at the alpha-2 adrenergic receptor. It counts as protein assay. An outline of the steps: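 Membranes from male Sprague-Dawley rat cortex, homogenized and washed in 50 mM Tris/HCl pH 7.7. Incubated with [3H]clonidine (final 2.0 nM) and various inhibitor concentrations, 1 mL final volume, 25 °C for 30 min. Terminated by vacuum filtration on GF/B filters and counted. Nonspecific binding defined with 2 µM phentolamine. IC50 by log-probit analysis; Ki = IC50/(1 + [clonidine]/KD).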

Take `CC1Cc2ccccc2CN1` (centres undefined): the Selectivity in assay [1] amounted to 0.36.
The Ki is the dissociation constant of the complex between target and ligand, obtained from inhibition or displacement. A low value points to higher affinity. On to `C[C@@H]1Cc2ccccc2CN1`, for which the inhibitory constant (Ki) in assay [2] worked out at 1 µM; in assay [3], 0.49 µM. In addition, in assay [1], the Selectivity came to 0.49.
With `N#Cc1ccc2c(c1)CNC(CF)C2` (centres undefined), the Selectivity in assay [1] stood at 420.
As to `FC[C@H]1Cc2ccc(Br)cc2CN1`, the inhibitory constant (Ki) in assay [2] came to 0.51 µM; in assay [3] it was 3.1 µM. For the same compound, the Selectivity in assay [1] turned out to be 6.1.
The matching figures for `N#Cc1ccc2c(c1)CN[C@H](CF)C2`: 3.5 µM, 580 µM and 170.
The like results for `O=S(=O)(Nc1ccc(Cl)cc1)c1ccc2c(c1)CN[C@@H](CF)C2` were, in that order, 0.28 µM, 97 µM and 350.
The like results for `N#Cc1ccc2c(c1)CN[C@@H](CF)C2` were, in that order, 0.97 µM, 360 µM and 370.
For the compound `OCC1Cc2ccccc2CN1` (centres undefined), in assay [1], the Selectivity was determined as 6.
The same measure, in the same setting: as for `O=S(=O)(Nc1ccc(Cl)cc1)c1ccc2c(c1)CNC(CF)C2` (centres undefined), the figure is 220.
For the compound `OC[C@H]1Cc2ccc(Br)cc2CN1`, the figures for the Ki in assay [2] and in assay [3] were 0.38 µM and 1.2 µM, respectively. Further, the Selectivity in assay [1] is 3.2.
Regarding `OC[C@H]1Cc2ccccc2CN1`, the Selectivity in assay [1] was determined as 7.9.
For `O=[N+]([O-])c1ccc2c(c1)CN[C@@H](CCl)C2`, the inhibitory constant (Ki) in assay [2] was found to be 0.47 µM; in assay [3], 100 µM. In addition, the Selectivity in assay [1] was determined as 210.
Regarding `NS(=O)(=O)c1ccc2c(c1)CNC(CO)C2` (centres undefined), the Selectivity in assay [1] was found to be 4100.
In the case of `O=[N+]([O-])c1ccc2c(c1)CN[C@H](CCl)C2`, the figures for the inhibition constant (Ki) in assay [2] and in assay [3] were 0.66 µM and 270 µM, respectively. Also, the Selectivity in assay [1] was 410.
Turning to `CCC1Cc2ccccc2CN1` (centres undefined), the Selectivity in assay [1] was found to be 0.028.
Turning to `O=[N+]([O-])c1ccc2c(c1)CN[C@@H](CF)C2`, the values for the inhibition constant (Ki) in assay [2] and in assay [3] were 0.52 µM and 47 µM, respectively. For the same compound, the Selectivity in assay [1] is 90.
For `FCC1Cc2ccccc2CN1` (centres undefined), the Selectivity in assay [1] was 2.5.
Consider `O=S(=O)(Nc1ccc(Cl)cc1)c1ccc2c(c1)CN[C@H](CF)C2`, for which the Ki in assay [2] turned out to be 1.9 µM; in assay [3], 101 µM. Also, in assay [1], the Selectivity came to 53.
The like results for `C[C@H]1Cc2ccc([N+](=O)[O-])cc2CN1` were, in that order, 1.3 µM, 53 µM and 41.
The like results for `OC[C@@H]1Cc2ccc(Br)cc2CN1` were, in that order, 0.48 µM, 0.97 µM and 2.
The like results for `FC[C@H]1Cc2ccccc2CN1` were, in that order, 0.69 µM, 2.9 µM and 4.2.
`O=[N+]([O-])c1ccc2c(c1)CN[C@H](CF)C2`: the results for the inhibition constant (Ki) in assay [2] and in assay [3] were 0.88 µM and 140 µM, respectively. Further, the Selectivity in assay [1] is 160.
In the case of `Clc1ccc2c(c1Cl)CNCC2`, the Selectivity in assay [1] is 0.095.
Regarding `FC[C@@H]1Cc2ccc(Br)cc2CN1`, the results for the inhibition constant (Ki) in assay [2] and in assay [3] were 0.47 µM and 17 µM, respectively. For the same compound, the Selectivity in assay [1] was found to be 36.
Regarding `OC[C@@H]1Cc2ccccc2CN1`, the Selectivity in assay [1] was 1.1.
For the compound `C[C@H]1Cc2ccccc2CN1`, the results for the inhibition constant Ki in assay [2] and in assay [3] were 38 µM and 5.7 µM, respectively. Also, the Selectivity in assay [1] was found to be 0.15.
The like results for `FC[C@@H]1Cc2ccccc2CN1` were, in that order, 9.9 µM, 37 µM and 3.7.
For the compound `O=[N+]([O-])c1ccc2c(c1)CNC(CF)C2` (centres undefined), the Selectivity in assay [1] is 140.
On the same count and under the same terms, as for `c1ccc2c(c1)CCNC2`, the figure is 0.35.
`ClC[C@@H]1Cc2ccccc2CN1`: the inhibitory constant (Ki) in assay [2] came to 12 µM; in assay [3], 6.6 µM. For the same compound, the Selectivity in assay [1] stood at 0.55.
Turning to `C[C@@H]1Cc2ccc([N+](=O)[O-])cc2CN1`, the values for the Ki in assay [2] and in assay [3] were 0.25 µM and 19 µM, respectively. Also, in assay [1], the Selectivity was found to be 76.
The matching figures for `ClC[C@H]1Cc2ccccc2CN1`: 3.5 µM, 2.3 µM and 0.66.
As to `FCC1Cc2ccc(Br)cc2CN1` (centres undefined), the Selectivity in assay [1] worked out at 10.
With `NS(=O)(=O)c1ccc2c(c1)CNC(CF)C2` (centres undefined), the Selectivity in assay [1] came to 1000.
